In data set [1] the target is T1, Receptor-type tyrosine-protein kinase FLT3 (Homo sapiens, UniProt P36888).
T1 sequence (P36888 whole entry): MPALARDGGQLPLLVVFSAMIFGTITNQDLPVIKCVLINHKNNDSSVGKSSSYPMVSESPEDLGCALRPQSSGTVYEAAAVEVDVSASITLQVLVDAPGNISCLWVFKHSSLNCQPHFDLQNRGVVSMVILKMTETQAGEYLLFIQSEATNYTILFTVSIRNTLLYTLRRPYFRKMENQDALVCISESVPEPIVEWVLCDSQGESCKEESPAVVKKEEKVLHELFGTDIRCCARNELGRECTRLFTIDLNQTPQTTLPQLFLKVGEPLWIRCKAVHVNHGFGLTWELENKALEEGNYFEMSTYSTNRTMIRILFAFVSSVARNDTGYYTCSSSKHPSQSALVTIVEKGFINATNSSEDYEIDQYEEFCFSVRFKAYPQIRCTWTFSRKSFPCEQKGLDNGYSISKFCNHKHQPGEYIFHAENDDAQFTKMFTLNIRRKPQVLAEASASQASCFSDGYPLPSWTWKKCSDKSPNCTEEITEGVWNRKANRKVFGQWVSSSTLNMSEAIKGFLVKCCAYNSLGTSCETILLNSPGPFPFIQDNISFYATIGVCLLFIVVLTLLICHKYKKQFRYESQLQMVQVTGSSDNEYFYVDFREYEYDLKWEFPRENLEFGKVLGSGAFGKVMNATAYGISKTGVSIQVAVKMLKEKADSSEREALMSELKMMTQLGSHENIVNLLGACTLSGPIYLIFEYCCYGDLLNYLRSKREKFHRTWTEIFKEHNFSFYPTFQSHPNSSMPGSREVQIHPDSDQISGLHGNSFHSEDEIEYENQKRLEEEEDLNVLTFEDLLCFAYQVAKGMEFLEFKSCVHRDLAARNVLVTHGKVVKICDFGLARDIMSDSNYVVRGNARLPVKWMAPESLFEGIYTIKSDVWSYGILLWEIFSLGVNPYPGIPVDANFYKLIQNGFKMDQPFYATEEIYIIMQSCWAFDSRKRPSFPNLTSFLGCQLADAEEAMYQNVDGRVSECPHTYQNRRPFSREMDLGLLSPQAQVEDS
Kind of data set: Inhibition of recombinant human Flt3 using poly (Glu, Tyr) 4:1 as substrate after 60 mins by ELISA. An outline of the steps: (§1)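 Purified recombinant kinases tested by ELISA on plates pre-coated with 20 µg/mL poly(Glu,Tyr) 4:1. Reaction run 60 min at 37 °C. Read-out: PY99 anti-phosphotyrosine antibody, HRP anti-mouse IgG and o-phenylenediamine/H2O2, with A490 measured. IC50 from inhibition curves, two independent experiments.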
On the technique in general: An ELISA detects its analyte on a solid surface through an enzyme-linked reagent.

Data set [2] deals with Mus musculus. In words: Toxicity in nude mouse xenografted with human NCI-H1581 cells assessed as body weight loss at 2 to 10 mg/kg, po qd administered for 21 days measured during compound dosing. The format is organism-based. The settings on record: in vivo, 504 h. The gist of the method: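 Female nude mice (4–6 weeks) housed under SPF conditions. NCI-H1581 tumours were first grown from 5 × 10^6 cells s.c., and 1.5 mm3 fragments were then transplanted s.c. into the right flank. At 115 mm3, mice were randomized and given vehicle or compound orally once daily for 21 days (2 or 10 mg/kg). Tumours were measured by caliper twice weekly, with TV = length × width²/2.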
On the technique in general: Xenograft models place foreign cells or tissue in a host animal.

The target of data set [3] is T2, Fibroblast growth factor receptor 2 (Homo sapiens, UniProt P21802). In words: Inhibition of recombinant human FGFR2 using poly (Glu, Tyr) 4:1 as substrate after 60 mins by ELISA. An outline of the steps: as §1
Target sequence in this assay (P21802 whole entry): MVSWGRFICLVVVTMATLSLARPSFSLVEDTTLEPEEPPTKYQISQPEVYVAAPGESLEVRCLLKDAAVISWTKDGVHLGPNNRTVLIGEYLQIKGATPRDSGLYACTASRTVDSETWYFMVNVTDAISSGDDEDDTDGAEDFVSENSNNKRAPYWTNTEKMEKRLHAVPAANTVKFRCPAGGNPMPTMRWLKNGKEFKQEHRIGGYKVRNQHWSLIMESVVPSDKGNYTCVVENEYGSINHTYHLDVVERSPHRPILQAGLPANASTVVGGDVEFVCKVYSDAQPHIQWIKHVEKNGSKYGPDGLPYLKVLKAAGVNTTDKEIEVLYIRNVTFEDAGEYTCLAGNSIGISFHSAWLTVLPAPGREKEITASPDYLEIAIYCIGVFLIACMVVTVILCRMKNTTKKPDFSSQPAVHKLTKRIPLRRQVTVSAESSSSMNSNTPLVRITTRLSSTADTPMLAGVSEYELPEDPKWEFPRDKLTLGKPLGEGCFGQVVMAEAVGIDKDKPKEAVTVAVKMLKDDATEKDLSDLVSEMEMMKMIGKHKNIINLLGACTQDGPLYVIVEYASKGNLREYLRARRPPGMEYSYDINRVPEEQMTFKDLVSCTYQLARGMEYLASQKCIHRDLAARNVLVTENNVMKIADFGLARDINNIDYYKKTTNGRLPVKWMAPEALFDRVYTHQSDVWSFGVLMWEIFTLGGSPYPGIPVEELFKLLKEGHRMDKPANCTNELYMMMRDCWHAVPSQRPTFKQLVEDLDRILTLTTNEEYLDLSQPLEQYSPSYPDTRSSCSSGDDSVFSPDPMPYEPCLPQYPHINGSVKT
The target in data set [4] is T3, Fibroblast growth factor receptor 1 (Homo sapiens, UniProt P11362). In words: Inhibition of FGFR1 in human KG1 cells assessed as reduction of ERK phosphorylation at 0.1 to 10 nM after 2 hrs by Western blot method. In kind it is cell-based. The following applies: KG-1. The gist of the method: (§2)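 KG-1 cells treated at indicated concentrations for 2 h, then lysed in 1× SDS sample buffer. Lysates run on 10% SDS-PAGE, transferred to nitrocellulose, and probed for phospho-FGFR, PLCγ and Erk. Detection by enhanced chemiluminescence.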
Target sequence in this assay (P11362 22-822 limits assumed): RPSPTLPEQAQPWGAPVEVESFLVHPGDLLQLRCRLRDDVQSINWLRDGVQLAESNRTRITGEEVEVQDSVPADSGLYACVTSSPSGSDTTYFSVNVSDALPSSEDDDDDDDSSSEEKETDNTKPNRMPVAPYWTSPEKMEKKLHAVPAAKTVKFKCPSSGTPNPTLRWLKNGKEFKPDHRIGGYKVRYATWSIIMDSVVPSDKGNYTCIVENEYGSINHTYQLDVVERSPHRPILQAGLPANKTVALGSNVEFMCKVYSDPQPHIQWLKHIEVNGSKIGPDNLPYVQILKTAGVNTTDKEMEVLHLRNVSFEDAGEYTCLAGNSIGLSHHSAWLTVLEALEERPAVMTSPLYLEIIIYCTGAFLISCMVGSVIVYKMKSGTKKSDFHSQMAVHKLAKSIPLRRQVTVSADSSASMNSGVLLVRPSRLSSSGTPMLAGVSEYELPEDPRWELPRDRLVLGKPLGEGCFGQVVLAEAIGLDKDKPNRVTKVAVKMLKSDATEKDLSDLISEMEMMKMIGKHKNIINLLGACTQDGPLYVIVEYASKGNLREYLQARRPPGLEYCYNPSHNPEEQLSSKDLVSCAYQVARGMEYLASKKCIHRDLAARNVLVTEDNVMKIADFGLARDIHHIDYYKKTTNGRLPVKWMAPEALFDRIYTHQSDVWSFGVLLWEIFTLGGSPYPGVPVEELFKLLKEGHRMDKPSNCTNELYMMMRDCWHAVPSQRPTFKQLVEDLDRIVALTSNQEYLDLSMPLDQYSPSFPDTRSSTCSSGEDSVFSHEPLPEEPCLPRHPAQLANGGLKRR

Data set [5] addresses Proto-oncogene tyrosine-protein kinase Src (Homo sapiens, UniProt P12931). In words: Inhibition of recombinant human c-Src using poly (Glu, Tyr) 4:1 as substrate after 60 mins by ELISA. An outline of the steps: as §1
Data set [6] addresses Platelet-derived growth factor receptor alpha (Homo sapiens, UniProt P16234). Kind of data set: Inhibition of recombinant human PDGFRalpha using poly (Glu, Tyr) 4:1 as substrate after 60 mins by ELISA. The gist of the method: as §1
Data set [7] concerns the target Proto-oncogene tyrosine-protein kinase receptor Ret (Homo sapiens, UniProt P07949). In words: Inhibition of recombinant human RET using poly (Glu, Tyr) 4:1 as substrate after 60 mins by ELISA. The gist of the method:
as §1

Data set [8] has as its target T3, Fibroblast growth factor receptor 1. In words: Inhibition of recombinant human FGFR1 using poly (Glu, Tyr) 4:1 as substrate after 60 mins by ELISA.
For data set [9], the target named is Epidermal growth factor receptor (Homo sapiens, UniProt P00533). In words: Inhibition of recombinant human EGFR using poly (Glu, Tyr) 4:1 as substrate after 60 mins by ELISA. An outline of the steps: as §1
Data set [10] is described as follows: AUC (0 to infinity) in Sprague-Dawley rat at 5 mg/kg, po. The format is ADME, organism-based. Set-up: dose 5 mg/kg, route oral, time infinity. The following applies: in vivo. The gist of the method: (§3)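 Male SD rats (n = 3) dosed orally by gavage at 5 mg/kg as a suspension in 0.5% CMC-Na. Quantified by LC-MS/MS. An IV arm (1 mg/kg) was run in parallel.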

Data set [11] has as its target T2, Fibroblast growth factor receptor 2. In words: Inhibition of FGFR2 phosphorylation in human SNU15 cells at 0.1 to 10 nM after 2 hrs by Western blot method. In kind it is cell-based. A general note: A western blot detects proteins with antibodies after separation by electrophoresis.
Target sequence in this assay (P21802 22-821 limits assumed): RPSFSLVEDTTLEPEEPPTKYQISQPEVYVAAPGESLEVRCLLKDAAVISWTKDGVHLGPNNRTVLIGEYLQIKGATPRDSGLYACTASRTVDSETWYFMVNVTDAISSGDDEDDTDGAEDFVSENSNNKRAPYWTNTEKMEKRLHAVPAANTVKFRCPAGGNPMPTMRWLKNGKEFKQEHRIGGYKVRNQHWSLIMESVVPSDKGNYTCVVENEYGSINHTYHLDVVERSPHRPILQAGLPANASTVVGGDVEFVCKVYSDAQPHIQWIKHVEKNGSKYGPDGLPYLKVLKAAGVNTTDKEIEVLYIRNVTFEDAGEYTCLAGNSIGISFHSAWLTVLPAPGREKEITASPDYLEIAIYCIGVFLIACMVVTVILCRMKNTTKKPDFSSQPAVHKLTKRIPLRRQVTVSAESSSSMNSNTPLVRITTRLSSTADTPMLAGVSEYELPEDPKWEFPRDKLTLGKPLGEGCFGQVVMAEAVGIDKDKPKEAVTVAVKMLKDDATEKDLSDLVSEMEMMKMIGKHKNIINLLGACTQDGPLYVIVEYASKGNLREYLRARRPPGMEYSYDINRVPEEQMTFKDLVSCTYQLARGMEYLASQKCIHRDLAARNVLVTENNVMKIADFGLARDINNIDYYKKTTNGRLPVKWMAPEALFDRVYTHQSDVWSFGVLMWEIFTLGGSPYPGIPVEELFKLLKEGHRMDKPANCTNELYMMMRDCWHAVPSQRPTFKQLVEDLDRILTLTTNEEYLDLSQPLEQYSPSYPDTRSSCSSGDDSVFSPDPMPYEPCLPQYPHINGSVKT
Data set [12] is described as follows: Cmax in Sprague-Dawley rat at 1 mg/kg, iv. In kind it is ADME, organism-based. Details: dose 1 mg/kg, route intravenous. The following applies: in vivo.
A short description of data set [13]: Half life in Sprague-Dawley rat at 1 mg/kg, iv. The format is ADME, organism-based. The following applies: in vivo.
Data set [14] deals with Fibroblast growth factor receptor 4 (Homo sapiens, UniProt P22455). In words: Inhibition of recombinant human FGFR4 using poly (Glu, Tyr) 4:1 as substrate after 60 mins by ELISA. An outline of the steps: as §1
The nature of data set [15]: Cmax in Sprague-Dawley rat at 5 mg/kg, po. The settings on record: in vivo. Set-up: dose 5 mg/kg, route oral. The format is ADME, organism-based. The gist of the method:
as §3

The target of data set [16] is T3, Fibroblast growth factor receptor 1. Kind of data set: Inhibition of FGFR1 phosphorylation in human KG1 cells after 2 hrs by Western blot method. In kind it is cell-based. The settings on record: KG-1. An outline of the steps: as §2
Target sequence in this assay (P11362 22-822 limits assumed): as the sequence (P11362 22-822 limits assumed) above
Data set [17] in a line: Tmax in Sprague-Dawley rat at 5 mg/kg, po. In kind it is ADME, organism-based. The settings on record: in vivo. An outline of the steps:
as §3

Data set [18] can be described thus: cells. The settings on record: Homo sapiens, SNU-16, 72 h.
For data set [19], the target named is Bcr/Abl fusion protein (Homo sapiens, UniProt P00519). In words: Inhibition of recombinant human Bcr-Abl using poly (Glu, Tyr) 4:1 as substrate after 60 mins by ELISA. The format is protein assay. An outline of the steps:
as §1

The target of data set [20] is Hepatocyte growth factor receptor (Homo sapiens, UniProt P08581). Kind of data set: Inhibition of recombinant human c-Met using poly (Glu, Tyr) 4:1 as substrate after 60 mins by ELISA. An outline of the steps: as §1
Data set [21] concerns the target Vascular endothelial growth factor receptor 2 (Homo sapiens, UniProt P35968). Kind of data set: Inhibition of recombinant human VEGFR2 using poly (Glu, Tyr) 4:1 as substrate after 60 mins by ELISA.
The nature of data set [22]: Clearance in Sprague-Dawley rat at 1 mg/kg, iv. The format is ADME, organism-based. The settings on record: in vivo.

Calls of active or inactive are those of the source. No cut-off for these calls is given here. Where only a bound is given, the exact number is not on record here.

Here are results for one compound from ChEMBL document CHEMBL3826910, “Discovery of 3-(5'-Substituted)-Benzimidazole-5-(1-(3,5-dichloropyridin-4-yl)ethoxy)-1H-indazoles as Potent Fibroblast Growth Factor Receptor Inhibitors: Design, Synthesis, and Biological Evaluation” (J Med Chem, 2016).

One may read the IC50 as the point on the concentration scale where inhibition reaches its midpoint. What is called AUC(0-inf) is total exposure, with the tail of the curve extrapolated. Lower therefore signals low exposure. Usually Cmax stands for the highest concentration seen after dosing. Usually half-life stands for how long it takes for the measured level to halve. Read a low half-life as rapid decline. Broadly, the Tmax is the time at which the peak concentration occurs. What is called clearance is a measure of how efficiently the substance is removed, as volume per time. A higher clearance goes with efficient removal.

Sequence of Vascular endothelial growth factor receptor 2 (P35968 whole entry): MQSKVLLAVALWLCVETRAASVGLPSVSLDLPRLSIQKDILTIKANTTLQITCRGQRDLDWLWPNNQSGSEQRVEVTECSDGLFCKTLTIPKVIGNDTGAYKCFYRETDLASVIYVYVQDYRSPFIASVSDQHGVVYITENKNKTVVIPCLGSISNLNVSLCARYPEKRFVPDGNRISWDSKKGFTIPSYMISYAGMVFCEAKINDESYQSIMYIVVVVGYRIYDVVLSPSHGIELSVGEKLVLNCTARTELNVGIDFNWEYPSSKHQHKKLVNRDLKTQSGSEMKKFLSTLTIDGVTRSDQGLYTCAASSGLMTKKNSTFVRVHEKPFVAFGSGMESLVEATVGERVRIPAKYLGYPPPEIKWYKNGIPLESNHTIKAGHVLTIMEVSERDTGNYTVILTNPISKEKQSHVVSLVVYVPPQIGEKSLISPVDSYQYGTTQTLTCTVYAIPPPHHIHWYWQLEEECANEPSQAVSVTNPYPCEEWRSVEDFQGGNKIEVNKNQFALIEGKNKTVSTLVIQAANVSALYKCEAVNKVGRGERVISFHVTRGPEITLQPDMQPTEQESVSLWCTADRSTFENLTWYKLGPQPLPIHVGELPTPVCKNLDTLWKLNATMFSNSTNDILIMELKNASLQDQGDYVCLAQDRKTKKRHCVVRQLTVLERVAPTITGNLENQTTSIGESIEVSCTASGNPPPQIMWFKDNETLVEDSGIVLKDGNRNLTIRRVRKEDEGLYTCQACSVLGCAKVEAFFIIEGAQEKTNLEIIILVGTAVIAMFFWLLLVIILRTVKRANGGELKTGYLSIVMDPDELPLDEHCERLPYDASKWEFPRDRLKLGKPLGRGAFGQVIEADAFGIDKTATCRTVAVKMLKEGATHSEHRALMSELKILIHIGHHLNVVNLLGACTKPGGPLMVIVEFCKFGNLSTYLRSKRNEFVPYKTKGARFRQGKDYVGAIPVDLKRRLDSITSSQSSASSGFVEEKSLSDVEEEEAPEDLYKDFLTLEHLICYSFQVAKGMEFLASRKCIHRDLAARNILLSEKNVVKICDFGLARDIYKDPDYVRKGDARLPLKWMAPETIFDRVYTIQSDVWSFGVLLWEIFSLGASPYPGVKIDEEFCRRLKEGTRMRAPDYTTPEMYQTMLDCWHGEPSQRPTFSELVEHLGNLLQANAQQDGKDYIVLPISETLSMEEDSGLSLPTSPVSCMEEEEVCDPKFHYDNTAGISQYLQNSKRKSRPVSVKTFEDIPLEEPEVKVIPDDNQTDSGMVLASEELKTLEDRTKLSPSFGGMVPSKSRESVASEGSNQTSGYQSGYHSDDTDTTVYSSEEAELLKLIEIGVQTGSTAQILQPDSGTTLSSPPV
Sequence of Proto-oncogene tyrosine-protein kinase receptor Ret (P07949 whole entry): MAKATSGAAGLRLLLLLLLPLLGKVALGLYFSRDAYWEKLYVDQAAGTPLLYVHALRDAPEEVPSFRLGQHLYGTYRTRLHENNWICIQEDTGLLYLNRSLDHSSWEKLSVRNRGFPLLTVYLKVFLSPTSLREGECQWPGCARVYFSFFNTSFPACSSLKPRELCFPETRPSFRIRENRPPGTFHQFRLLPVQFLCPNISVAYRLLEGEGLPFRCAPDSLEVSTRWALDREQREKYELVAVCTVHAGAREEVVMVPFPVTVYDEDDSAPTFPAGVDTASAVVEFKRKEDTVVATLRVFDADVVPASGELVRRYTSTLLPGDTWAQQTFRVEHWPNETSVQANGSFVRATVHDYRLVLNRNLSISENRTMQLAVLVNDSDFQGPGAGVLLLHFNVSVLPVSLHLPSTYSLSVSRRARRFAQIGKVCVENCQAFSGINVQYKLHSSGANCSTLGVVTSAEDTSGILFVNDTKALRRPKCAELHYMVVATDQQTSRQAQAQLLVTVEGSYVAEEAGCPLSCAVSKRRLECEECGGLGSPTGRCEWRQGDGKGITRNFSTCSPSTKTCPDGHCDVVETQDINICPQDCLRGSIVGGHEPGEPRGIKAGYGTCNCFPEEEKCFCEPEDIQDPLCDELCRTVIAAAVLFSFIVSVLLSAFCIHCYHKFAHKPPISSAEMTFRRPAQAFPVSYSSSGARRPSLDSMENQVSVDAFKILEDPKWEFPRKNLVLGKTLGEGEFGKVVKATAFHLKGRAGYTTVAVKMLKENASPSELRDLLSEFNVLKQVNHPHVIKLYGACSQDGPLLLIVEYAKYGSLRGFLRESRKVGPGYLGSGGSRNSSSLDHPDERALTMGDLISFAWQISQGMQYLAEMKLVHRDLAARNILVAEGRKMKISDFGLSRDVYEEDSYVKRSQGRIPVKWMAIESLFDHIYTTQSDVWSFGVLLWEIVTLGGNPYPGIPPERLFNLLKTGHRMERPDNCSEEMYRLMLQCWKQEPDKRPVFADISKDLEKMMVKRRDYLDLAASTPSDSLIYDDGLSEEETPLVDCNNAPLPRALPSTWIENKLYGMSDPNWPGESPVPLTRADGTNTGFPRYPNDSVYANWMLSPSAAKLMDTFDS

For `C[C@@H](Oc1ccc2[nH]nc(-c3nc4cc(N5CCN(C)CC5)ccc4[nH]3)c2c1)c1c(Cl)cncc1Cl`, the IC50 is above 100 nM in data set [1]; 2 nM in data set [3]; above 100 nM in [5]; 782 nM in data set [6]; above 100 nM in [7]; 0.9 nM in data set [8]. The concentration for half-maximal inhibition (IC50) in [9] was above 1000 nM; in data set [14], 6.1 nM; in data set [18], below 0.1 nM; in [19], above 100 nM; in data set [20], above 100 nM; in data set [21] it was 7.5 nM. In [2], the Activity result is “Non-toxic”. The inhibition entry in data set [4] and in data set [11] was “Active” throughout. In [10], the AUC(0-inf) was 799 ng·h/mL. The Cmax amounted to 300 ng/mL in data set [12] and 97.2 ng/mL in data set [15]. The compound also had a half-life in data set [13] of 2 h. In data set [16], the inhibition result is “Dose-dependent effect”. Moreover, the Tmax in data set [17] came out at 4 h. The compound further had a clearance in [22] of 33.3 mL/min/kg.
